Test system: MS2 coat protein
Assay: apparent Kd, MS2 coat protein; higher = weaker binding; RNA-MaP array; FMN 200 µM where present
In short: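 The apparent Kd comes from binding curves fitted cluster by cluster, filtered, and summarised as a median. Those curves followed SNAP-549-labelled MS2 coat protein from 0.7 or 1.5 nM, doubling to 3 µM, on Illumina sequencing-chip clusters where stalled E. coli RNA polymerase had transcribed the designs, without and then with constant ligand. The buffer was 100 mM Tris-HCl pH 7.5, 80 mM KCl, 4 mM MgCl2, BSA, DTT, yeast tRNA and Tween-20, and green signal was normalised to red-channel RNA signal and control-cluster median Fmax.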

[1] = designed as: ON switch for flavin mononucleotide, no ligand
[2] = ligand present: flavin mononucleotide, designed as: ON switch for flavin mononucleotide
[3] = designed as: OFF switch for flavin mononucleotide, no ligand
[4] = ligand present: flavin mononucleotide, designed as: OFF switch for flavin mononucleotide

UUUUAAUAAGAGAAGGAGCACUUCAUGAGGAUCACCCAUGUGUUAGUAGUUAGGAUAUUUAAUAACAUGAGGAUCACCCAUGUC
apparent Kd [1]: 159 nM | apparent Kd [2]: 123 nM

CCAGAGGAGUAGGAUAUAGGCCGCCAUCGGCGCCUAGAAGGGCUCACAUGAGGAUCACCCAUGUGAUGUUAGUU
apparent Kd [3]: 17.5 nM | apparent Kd [4]: 20 nM

GGAAUGAGGCAGGAUAUGGGAGGGAGGACCGGACCAGAAGGGUUGACAUGAGGAUCACCCAUGUAGAGAUCCUC
apparent Kd [3]: 1060 nM | apparent Kd [4]: 724 nM

ACAUGUUAUACAGGAUAUGUUAUACAAUAAUCAAUCAGUUAUUAUGAUUUUACAGAAGGGUAUACAUGAGGAUCACCCAUGUUA
apparent Kd [3]: 31.5 nM | apparent Kd [4]: 33.8 nM

GACCGCGAGGGAGGAUAUGGAGCCUUAUUGGCUCCAGAAGGUCCAUAAGGGACAUGAGGAUCACCCAUGUGGGUUGAAGCGGUC
apparent Kd [1]: 155 nM | apparent Kd [2]: 57.2 nM

AGUAAGCUUGAGAAGGUGAAGUGGAAACAUGAGGAUCACCCAUGUAUUAGGAAGCCUGGUUUUGUCAAGGAUAUCGGGUUUACA
apparent Kd [1]: 12.2 nM | apparent Kd [2]: 12.6 nM

UAUACUUACGAAGGAUAUGGUUACAUGAGGAUCACCCAUGUAUGUAUAUUGAUCUUGUAUUUUAACCAGAAGGUCGUGAGUAUA
apparent Kd [3]: 143 nM | apparent Kd [4]: 114 nM

UUGAAGAAUUAAGGAUAUUGAAUACAUAUGUUAAACAUGAGGAUCACCCAUGUGGGUUGCGGUAUCGAGAAGGUAAAUUACUAG
apparent Kd [1]: 83 nM | apparent Kd [2]: 78.7 nM

CGAUAAUAUAGAGGAUAUGUUUAACAUGAGGAUCACCCAUGUGACAUGGGAUUAAUAUAUAACUUACAGAAGGCUAUACAAUCG
apparent Kd [3]: 34.1 nM | apparent Kd [4]: 46.9 nM

ACUAGAUGCGUGCAAUAACACAUGAGGAUCACCCAUGUGACACAGGAUAUAACCAGAUCAGAAAGUUAGAAGGGUGAGCACGCA
apparent Kd [1]: 29.6 nM | apparent Kd [2]: 18.9 nM

GGGCUUUGGGAGAAGGUACAUUAAAUUAGUUUAACAUGAGGAUCACCCAUGUAAGGAUAUCCCAUCUUGUAUUAUGGUACAGCC
apparent Kd [3]: 12.8 nM | apparent Kd [4]: 12.8 nM

GUUGUUUCUGAGGAUAUUAUUUUAUUCGAUUGAUAAGAAGGCAGUACAUGAGGAUCACCCAUGUGGGUUGUUUG
apparent Kd [3]: 60.6 nM | apparent Kd [4]: 122 nM

CGCGAUAGCAUAGGAUAUUGAUACAUGAGGAUCACCCAUGUCAACCAUGAAGCUCGAAUUGUUGACAAGAAGGAUGAGGUCGCG
apparent Kd [1]: 81.3 nM | apparent Kd [2]: 55.3 nM

GCUAUCGGGUGAGGAUAUAUGGUUGUGAUUAAAAUAGAAGGCAUCUCAGAAGACAUGAGGAUCACCCAUGUAGUUAAGAUGGCA
apparent Kd [1]: 63.4 nM | apparent Kd [2]: 46.8 nM

AGUGCUAUGUAGAAGGCAGAUCUGAUUCAGAUCUGAGGAUAUACAUGAGGAUCACCCAUGUUAUGCACCAGCACGAGAGUGCAU
apparent Kd [3]: 20 nM | apparent Kd [4]: 98 nM

ACAUGAGGAUCACCCAUGUGAUGAUCUUCCAUGUCAUAUUUCAGAAGGCACGCAUCUUUAAUGAGUGAGGAUAUGGAAUAUGCG
apparent Kd [3]: 674 nM | apparent Kd [4]: 410 nM

GUAUAUCACUUAGGAUAUCUGUAAUUUAUUGAAACAUGAGGAUCACCCAUGUUCAUAAAUUUAUAGGAGAAGGGAGUGAUAUAC
apparent Kd [1]: 4.19 nM | apparent Kd [2]: 4.24 nM

AAUAACAGAGGAUAUACUAUUUUAUGUGUUUGUUAUUUUAAACAUGAGGAUCACCCAUGUAGAAGGCUGAUUAA
apparent Kd [3]: 42 nM | apparent Kd [4]: 44.6 nM

UUUAUGUCAGGAUAUGAGUAGUAGAACAAUAGUACUACUACUCAGAAGGGACAUGAGGAUCACCCAUGUUCUUC
apparent Kd [3]: 16.7 nM | apparent Kd [4]: 46.6 nM

AUAGGCCUAGGAUAUACAUGAGGAUCACCCAUGUUAAUAAUUCGAUCAUGAUAAACGUGUAGAAGGAGGAAUAA
apparent Kd [3]: 32.9 nM | apparent Kd [4]: 36.9 nM

GGACUUCCUGAGGAUAUGAAUCAACAUAUAGCUUUAGAAGGCAGGACAUGAGGAUCACCCAUGUGAACUCUUUC
apparent Kd [3]: 49.8 nM | apparent Kd [4]: 57.6 nM

UAUUGAUAAUAUUUUAACAUGAGGAUCACCCAUGUCGCUCGACAGGAUAUAUUUUAUUUGUUUAAGUAGAAGGGUCGCAGAUUU
apparent Kd [1]: 117 nM | apparent Kd [2]: 103 nM

UACUGGUGUGAGAAGGGACAUAUCUCCAUGAGGGCAGGGCGAUUAGAGAAGUCAGGAUAUCACAUGAGGAUCACCCAUGUGACA
apparent Kd [3]: 8.14 nM | apparent Kd [4]: 8.51 nM

GGAUAGGACAGAGGAUAUACGUGCUAGGGAUACUAGCAAAAUUUCCUCACAUGAGGAUCACCCAUGUAGAAGGCUGUCCUAUCG
apparent Kd [3]: 16.1 nM | apparent Kd [4]: 416 nM

GUCAGCUCGUGAGGAUAUACAACACUGCUUCGGCAGUGUAUUAAGAUCACAUGAGGAUCACCCAUGUAGAAGGCACGAGAUGAU
apparent Kd [3]: 14.3 nM | apparent Kd [4]: 237 nM

GUCAGACGAGGAUAUAGAUUUAAGUACAUGAGGAUCACCCAUGUACAUAUGUAUUUAGAUUUAGAAGGCGUCUGAC
apparent Kd [3]: 28.2 nM | apparent Kd [4]: 31.6 nM

AAUGGGUGUGUGAGGAUAUACGAUGGCAGUUGCCAGUAGAAGGUACAUGAGGAUCACCCAUGUGUCCAAAAGUG
apparent Kd [3]: 13.2 nM | apparent Kd [4]: 16 nM

UUACCUUAUGAGAAGGCGAUCAUGAAACAUGAUCGAGGAUAUCAUGUAAACAUGAGGAUCACCCAUGUAUGGGUAUUAUGGUAU
apparent Kd [1]: 96 nM | apparent Kd [2]: 23.9 nM

GCUGCGCGAGGAUAUGCGGUUCGGGCGGUGGCCGCUGGCGGACAUGAGGAUCACCCAUGUAGAAGGCGUGCGGG
apparent Kd [3]: 22.5 nM | apparent Kd [4]: 23.2 nM

GUUGUUACUGAGGAUAUUAUUUUAUUCGAUUGAUAAGAAGGCAGUACAUGAGGAUCACCCAUGUGGGUAGUUUG
apparent Kd [3]: 355 nM | apparent Kd [4]: 586 nM

GUCAGCUCGUGAGGAUAUACAUGUGCUGGAGACAGCACUAAUUAAUUCACAUGAGGAUCACCCAUGUAGAAGGCACGAGCUGAU
apparent Kd [3]: 16.2 nM | apparent Kd [4]: 19.6 nM

AAGAAGAACGUAGGAUAUCAAUGAGGAUCACCCUGAGAAGGACGUGAGGACAUGAGGAUCACCCAUGUGGAUCACCCAUGUCAU
apparent Kd [3]: 168 nM | apparent Kd [4]: 130 nM

AAUAACAGAGGAUAUACUGUUUUAUGUGUUUGUUAUUUUAAACAUGAGGAUCACCCAUGUAGAAGGCUGAGUAA
apparent Kd [3]: 27.4 nM | apparent Kd [4]: 27 nM

GAUACACAUGAGGAUCACCCAUGUCGUAUGACAUGAGGAUAUGUACAGACUUCGGUCUGUACAGAAGGCAUGUGUC
apparent Kd [1]: 115 nM | apparent Kd [2]: 199 nM

ACUUAUAGAGGAUAUACAGUAUAUUACAUGAGGAUCACCCAUGUUCUUCAAUGUAUAUAUGUAGAAGGCUAAGGAA
apparent Kd [3]: 206 nM | apparent Kd [4]: 541 nM

UUGGAGAUAGGAUAUACGAGGAGAGUAGAGGGAAGGUGAUGACAUGAGGAUCACCCAUGUAGAAGGAUCAGGAG
apparent Kd [3]: 155 nM | apparent Kd [4]: 100 nM

AAUUGACACGUAGGAUAUCGAUCUAAUUUAAUUCGAGAAGGACGCACAUGAGGAUCACCCAUGUUUAAUGGAUUAGACAUGUUG
apparent Kd [3]: 162 nM | apparent Kd [4]: 328 nM

GUAUCUUACUGAGGAUAUUUACGAUUAGUGUAGACAUGAGGAUCACCCAUGUGGCGUUAGUCACGGGAGAAGGCAGUUUGAUAC
apparent Kd [1]: 82.5 nM | apparent Kd [2]: 21.3 nM

GGUACCAUCACAGGAUAUGCUUUCCUUUGGGAAGCAGAAGGGUGUAACAUGAGGAUCACCCAUGUGGUGCCAGGGCGCGAGCCC
apparent Kd [1]: 182 nM | apparent Kd [2]: 16.8 nM

GGUGCAUAUGAGAAGGCGAUCAUGAAACAUGAUCGAGGAUAUCAUGUAAACAUGAGGAUCACCCAUGUAUGGGAAUAUUGCACC
apparent Kd [1]: 176 nM | apparent Kd [2]: 12.6 nM

CGUAAGCAAGGAUAUACAUGAGGAUCACCCAUGUAGCUUUGCUUCGUGGGCACAACAUGUAGAAGGUGCGAAAA
apparent Kd [3]: 15.3 nM | apparent Kd [4]: 13.3 nM

GUCUUCCUAGGAUAUACAUGAGGAUCACCCAUGUACAGUUUCGUCUAGGGAUACUCGCGUAGAAGGAGGUGGAU
apparent Kd [3]: 20.8 nM | apparent Kd [4]: 26.5 nM

AGCUAGUCAGGAUAUACGUACAUGUCAUUAGACGUGAAGGGACAUGAGGAUCACCCAUGUAGAAGGGACUAGCA
apparent Kd [3]: 40 nM | apparent Kd [4]: 164 nM

GGACCGUCCAGAGUUGGCGGUCGGCAGGAUAUGACAUGAGGAUCACCCAUGUGAACUCCAUUGGGUCAGAAGGGCCACGACGAU
apparent Kd [3]: 25.2 nM | apparent Kd [4]: 94.7 nM

GAUAGGACAGAGAAGGACAUAGCUAGAGAUACUAGCAUAUGAACCUCUACAUGAGGAUCACCCAUGUAGGAUAUCUGUCCUAUC
apparent Kd [3]: 6.07 nM | apparent Kd [4]: 6.21 nM

UUUUUAUAAGAGAAGGAGGACUUCAUGAGGAUCACCCAUGUGUUAGUACUUAGGAUAUUUGAUAACAUGAGGAUCACCCAUGUC
apparent Kd [1]: 31.4 nM | apparent Kd [2]: 28.1 nM

GCACUGGAUGUAGGAUAUCAGGACGAUAAGUCCUGAGAAGGACAUGAGGAUCACCCAUGUGAUUACACCAGUGCAAAUAAUAUA
apparent Kd [3]: 5.78 nM | apparent Kd [4]: 7.06 nM

ACGCUUUGGGAGAAGGUACGUUAAAUUUUUUCCACAUGAGGAUCACCCAUGUAAGGAUAUCCCAUCGUUAAAUAGGCUACAGCA
apparent Kd [3]: 8.92 nM | apparent Kd [4]: 8.85 nM

Reference: the EternaBench riboswitch data
